Our source for the kcat/Km, Km and kcat values is ChEMBL document CHEMBL1152990, “The mechanism of action of beta-D-2'-deoxy-2'-fluoro-2'-C-methylcytidine involves a second metabolic pathway leading to beta-D-2'-deoxy-2'-fluoro-2'-C-methyluridine 5'-triphosphate, a potent inhibitor of the hepatitis C virus RNA-dependent RNA polymerase” (Antimicrob Agents Chemother, 2008).

Substrate in data set [1]: Nc1ccn([C@H]2C[C@H](O)[C@@H](COP(=O)(O)O)O2)c(=O)n1
As to the kind of experiment: Ratio of Kcat to Km for cloned deoxycytidylate deaminase in human HepG2 cells by spectrophotometric analysis. It is filed as cell-based. Put shortly:
(§1)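 Recombinant human DCTD cloned from HepG2 cells, 9.3 nM final, with dCMP substrate. Spectrophotometric deamination at 37°C, monitoring absorbance at 290 nm (Δɛ = 1,694 M−1 cm−1). Rates from linear traces were fitted to Michaelis-Menten to obtain Km, kcat and kcat/Km.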

Substrate in data set [2]: Nc1ccn([C@H]2C[C@H](O)[C@@H](COP(=O)(O)O)O2)c(=O)n1
Nature of the data set: Activity of cloned deoxycytidylate deaminase in human HepG2 cells by spectrophotometric analysis. It is filed as cell-based. Put shortly: as §1

Substrate in data set [3]: C[C@@]1(F)[C@H](O)[C@@H](COP(=O)(O)O)O[C@H]1n1ccc(N)nc1=O
Nature of the data set: Activity of cloned deoxycytidylate deaminase in human HepG2 cells by HPLC assay. It is filed as cell-based. Put shortly:
(§2)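 Recombinant His-tagged human DCTD cloned from HepG2 cells. 0.56 μg enzyme in 50 mM Tris-HCl pH 7.5, 2 mM MgCl2, 20 mM β-mercaptoethanol, at 37°C. Samples taken at 5, 10 and 20 min, quenched with HCl and filtered. Nucleotides were resolved by SAX HPLC (KH2PO4 pH 3.5 gradient), detected at 254 nm and quantified against standard curves.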

Substrate in data set [4]: C[C@@]1(F)[C@H](O)[C@@H](COP(=O)(O)O)O[C@H]1n1ccc(N)nc1=O
As to the kind of experiment: Ratio of Kcat to Km for cloned deoxycytidylate deaminase in human HepG2 cells by HPLC assay. It is filed as cell-based. Summed up: as §2

Substrate in data set [5]: C[C@@]1(F)[C@H](O)[C@@H](COP(=O)(O)O)O[C@H]1n1ccc(=O)[nH]c1=O
As to the kind of experiment: Activity of cloned UMP-CMP kinase in human HuH7 cells assessed as formation of RO2433 diphosphate by spectrophotometry. It is filed as cell-based. Particulars: Huh-7. Summed up: (§3)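 Recombinant human kinase read out by PK/LDH coupling, following NADH oxidation at 340 nm. Rates were measured over varied substrate levels and fitted for steady-state parameters.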

Substrate in data set [6]: C[C@@]1(F)[C@H](O)[C@@H](COP(=O)(O)O)O[C@H]1n1ccc(=O)[nH]c1=O
Nature of the data set: Ratio of Kcat to Km for cloned UMP-CMP kinase in human HuH7 cells assessed as formation of RO2433 diphosphate by spectrophotometry. It is filed as cell-based. The settings on record: Huh-7. Summed up: as §3

Substrate in data set [7]: C[C@@]1(O)[C@H](O)[C@@H](CO)O[C@H]1n1ccc(N)nc1=O
The settings on record: Homo sapiens; Huh-7.

Substrate in data set [8]: C[C@@]1(F)[C@H](O)[C@@H](CO)O[C@H]1n1ccc(N)nc1=O
The settings on record: Homo sapiens; Huh-7.

Substrate in data set [9]: Nc1ccn([C@H]2C[C@H](O)[C@@H](CO)O2)c(=O)n1
The settings on record: Homo sapiens; Huh-7.

Substrate in data set [10]: Nc1ccn([C@@H]2O[C@H](CO)[C@@H](O)[C@H]2F)c(=O)n1
The settings on record: Homo sapiens; Huh-7.

Substrate in data set [11]: C[C@@]1(O)[C@H](O)[C@@H](CO)O[C@H]1n1ccc(N)nc1=O
As to the kind of experiment: (§4) Activity of cloned cytidine deaminase in human HuH7 cells at 4 mM by spectrophotometric analysis. It is filed as cell-based. Particulars: Huh-7. Put shortly: (§5)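 Recombinant human CDA cloned from Huh-7 cells. Reaction at 30°C in 50 mM Tris-HCl pH 7.5, started by adding enzyme. Deamination was followed spectrophotometrically at wavelengths chosen by substrate level, with Δɛ set per wavelength. Rates came from the linear trace and Beer's law and were fitted to Michaelis-Menten. Highest concentration tested 4 mM.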

Substrate in data set [12]: C[C@@]1(F)[C@H](O)[C@@H](CO)O[C@H]1n1ccc(N)nc1=O
The data set is described as §4. It is filed as cell-based. The settings on record: Huh-7. Summed up:
as §5

Substrate in data set [13]: Nc1ccn([C@H]2C[C@H](O)[C@@H](CO)O2)c(=O)n1
Particulars: Homo sapiens; Huh-7. The source holds these as a separate data set.

Substrate in data set [14]: Nc1ccn([C@@H]2O[C@H](CO)[C@@H](O)[C@H]2F)c(=O)n1
The settings on record: Homo sapiens; Huh-7. This is another data set of the same source.

B1: Deoxycytidylate deaminase (Homo sapiens), P32321 (protein)
chain: MSEVSCKKRDDYLEWPEYFMAVAFLSAQRSKDPNSQVGACIVNSENKIVGIGYNGMPNGCSDDVLPWRRTAENKLDTKYPYVCHAELNAIMNKNSTDVKGCSMYVALFPCNECAKLIIQAGIKEVIFMSDKYHDSDEATAARLLFNMAGVTFRKFIPKCSKIVIDFDSINSRPSQKLQ
Consider B1, for which the kcat/Km was found to be 2.8e+06 M⁻¹ s⁻¹ in data set [1] and 400 M⁻¹ s⁻¹ in data set [4]. In addition, the Km in data set [2] came out at 87 µM; in data set [3], 2000 µM. Further, the results for the kcat in data set [2] and in [3] were 246 s⁻¹ and 0.82 s⁻¹, respectively.

B2: UMP-CMP kinase (Homo sapiens), P30085 (protein)
chain: MKPLVVFVLGGPGAGKGTQCARIVEKYGYTHLSAGELLRDERKNPDSQYGELIEKYIKEGKIVPVEITISLLKREMDQTMAANAQKNKFLIDGFPRNQDNLQGWNKTMDGKADVSFVLFFDCNNEICIERCLERGKSSGRSDDNRESLEKRIQTYLQSTKPIIDLYEEMGKVKKIDASKSVDEVFDEVVQIFDKEG
On to B2, for which, in data set [5], the Km worked out at 870 µM and the kcat was 7.9 s⁻¹. Also, in data set [6], the kcat/Km was 9100 M⁻¹ s⁻¹.

B3: Cytidine deaminase (Homo sapiens), P32320 (protein)
chain: MAQKRPACTLKPECVQQLLVCSQEAKKSAYCPYSHFPVGAALLTQEGRIFKGCNIENACYPLGICAERTAIQKAVSEGYKDFRAIAIASDMQDDFISPCGACRQVMREFGTNWPVYMTKPDGTYIVMTVQELLPSSFGPEDLQKTQ
For B3, the kcat/Km in data set [7] is 58 M⁻¹ s⁻¹; in [8] it was 65 M⁻¹ s⁻¹; in [9], 120000 M⁻¹ s⁻¹; in data set [10], 140000 M⁻¹ s⁻¹. For the same protein, the Km was 3100 µM in [11], 4000 µM in [12], 41 µM in data set [13] and 27 µM in data set [14]. For the same protein, the kcat in data set [11] came out at 0.18 s⁻¹; in data set [12], 0.26 s⁻¹; in [13] it was 4.8 s⁻¹; in data set [14] it was 3.8 s⁻¹.

By kcat/Km is commonly meant the second-order rate constant that governs catalysis at low substrate concentration. One may read the Km as the substrate concentration at which the rate is half of its maximum. For orientation: kcat means the number of substrate molecules converted per active site and unit of time at saturation.
